Assay outcomes deposited in PubChem BioAssay by several laboratories.
An excerpt weighted towards active compounds, which were near 3% of everything screened.
Granule exo inh: blocks lytic granule exocytosis. TALL-104 LAMP-1 surface exposure, flow cytometry; cells stimulated with thapsigargin and PMA. inhibition, % at 10 µM. 0.66% of 360,000 active. AID 651702;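 active = inhibition above about 55%, limit read from the data; inconclusive = no clear call, values can overlap the other calls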
HNF4A DNA FP: change in binding of human HNF4 alpha to DNA; HNF4a-FITC DNA binding, fluorescence polarization, 1 h; activity change, % at 10 µM; 0.3% of 360,000 active; in the data active = activity change above about 30%, passing the limit was not always enough
SENP1 FRET inh: blocks the human SENP1 SUMO protease catalytic domain; recombinant SENP1 catalytic domain, CyPet-SUMO1-YPet FRET cleavage; Q9P0U3; 0.21% of 360,000 active; inhibition, % at 10 µM;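 active = inhibition at least 30% at 10 µM, raw YFP signal under a set limit, fluorescence ratio 0.5 to 1.5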;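 also: 0% = enzyme with DMSO and 100% = no enzyme wells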
Target sequence (Q9P0U3 419-644 limits assumed): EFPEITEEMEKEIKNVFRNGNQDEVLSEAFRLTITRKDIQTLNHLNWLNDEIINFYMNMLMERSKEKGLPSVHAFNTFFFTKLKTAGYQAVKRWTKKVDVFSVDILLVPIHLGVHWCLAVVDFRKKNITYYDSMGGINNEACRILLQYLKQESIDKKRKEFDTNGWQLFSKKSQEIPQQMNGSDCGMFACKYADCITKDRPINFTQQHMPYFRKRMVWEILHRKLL
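system = hSENP1 catalytic domain, recombinant | reagent = SFCypet-SUMO1-SFYpet substrate at 25 nM | doses = one dose per compound, 10 µM, 0.5% DMSO | incubation = enzyme reaction for 50 min at room temperature, dark | measured by = FRET, CFP and YFP emission | controls = no-enzyme low, enzyme-DMSO high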
Myeloid diff 2: promotes myeloid progenitor differentiation. calls only at 10 µM. ER-HoxA9 myeloid progenitors, lysozyme-GFP differentiation, flow cytometry. 1% of 360,000 active;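 active = normalized GFP-positive differentiation at or above the plate's own cutoff, the solvent-only control mean plus 3 SD; inconclusive = no clear call, values can overlap the other calls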;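 also: cells exposed to compound for four days before flow analysis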
Cardio protect: myocardial damage modulation in H9c2 cells. protection from H2O2 cell death, % at 20 µM. 0.63% of 360,000 active. H9c2 cardiomyocytes, H2O2 injury protection, ATPLite, 2 h;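 active = compounds giving at least 50% protection of heart cells from peroxide-induced death in the single-dose screen, raw or plate-pattern-corrected value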;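 also: 0% = DMSO wells with peroxide and 100% = DMSO wells without peroxide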
Pemphigus Ab inh: blocks pemphigus antibody binding to human desmoglein-3 | P32926 | DSG3-coupled beads, scFv-anti-DSG3-GFP binding, flow cytometry; stronger effect = lower value | binding (percent of control), % at 10 µM | 0.48% of 310,000 active | AID 588358;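 active = binding more than 3 SD below its plate's average and above zero; inconclusive = below that plate limit but binding exactly zero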;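 also: hits lower antibody fragment binding to DSG3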
Starred values were filed as active, the others as inactive; i = inactive; u = inconclusive; x = not tested or not shown; + = active, no number.

SMILES | Granule exo inh | HNF4A DNA FP | SENP1 FRET inh | Myeloid diff 2 | Cardio protect | Pemphigus Ab inh
Cc1ccc(S(=O)(=O)Nc2c(NC3CCCCC3)c3ccccc3oc2=O)c(C)c1 | 4 | 0 | -1 | i | 2 | 79
C#CCOCCOCCOCCNc1nc(N2CCN(C(=O)C([C@@H](C)CC)n3cc(C(N)CO)nn3)CC2)nc(N2CCN(C(=O)[C@H](CCC(=O)O)n3cc(C(N)CC(C)C)nn3)CC2)n1 (some centres undefined) | 1 | -3 | 2 | i | 3 | 107
COc1cc(C)ccc1OCc1cc(C(=O)NC(c2ccccn2)C(F)(F)F)no1 (centres undefined) | 4 | 1 | 2 | i | -6 | 79*
CC(=O)Nc1ccc(NC(=O)Cn2c(=O)n(-c3ccc(C)cc3)c(=O)c3oc4ccccc4c32)cc1 | 5 | -1 | 1 | i | 0 | 101
CCn1c(/C=C/c2c[nH]c3ccccc23)nc2ccccc2c1=O | 0 | -2 | -29 | i | 8 | 96
COc1ccc(NS(=O)(=O)c2cc([N+](=O)[O-])ccc2N/N=C\c2c(C)[nH]c3ccccc23)cc1 | 33 | 65* | 12 | + | -13 | 126
COc1ccccc1CC(=O)N(Cc1ccccc1)c1cccc(C)c1 | 5 | 5 | -3 | x | 1 | 104
C=CCNc1nc(C(=O)OCC(=O)NCc2ccccc2OC)cs1 | -4 | 3 | -2 | i | 4 | 99
CC(C)COC(=O)N1CCCCC1c1cc(C(=O)Nc2ccccc2)no1 (centres undefined) | 2 | -4 | 2 | i | 2 | x
CCc1nnc(NC(=O)CSc2nnc(C)c(=O)n2N)s1 | 0 | -3 | 2 | i | 6 | 112
Clc1ccc(/C=N/NC2=Nc3cccc4cccc2c34)cc1 | -1 | 22 | 18 | + | -19 | 103
O=C(COc1ccccc1)Nc1ccccc1N1CCCCC1 | 3 | 0 | 0 | i | -11 | 103
Cc1cccn2c(=O)c3cc(C(=O)NCCN4CCOCC4)n(C)c3nc12 | 1 | 1 | -37 | + | 11 | x
C[C@@H]1CN([C@@H](C)CO)S(=O)(=O)c2ccc(Br)cc2O[C@H]1CN(C)C(=O)C1CCC1 | -4 | 7 | 0 | i | 2 | x
CCN1C(=O)[C@H]2[C@H]3CN=C(SCc4ccc(C#N)cc4)N3[C@@](Cc3ccccc3)(C(=O)OC)[C@H]2C1=O | -4 | 3 | 3 | i | 55* | 100
CCCC(C)NC(=O)c1ccc(F)cc1 (centres undefined) | -1 | 2 | 2 | i | 11 | 27*
O=C(O)c1cc(N2CCCC2)ccn1 | 11 | -3 | -1 | i | 4 | 104
Fc1ccc(NC(=S)Nc2ccc3nccnc3c2)cc1 | 4 | 3 | 1 | i | 62* | 105
COc1ccc(-c2cc(C#N)nc(N3CCNCC3)n2)cc1 | 1 | 43* | 1 | i | 1 | 102
CCN(C(=O)COC(=O)COc1ccccc1Cl)c1c(N)n(Cc2ccccc2)c(=O)[nH]c1=O | 7 | -3 | 5 | i | -2 | x
O=[N+]([O-])c1ccc(Cl)c(/C=N/NC(=S)Nc2ccccc2)c1 | -2 | -3 | -1 | i | -2 | 84*
CN1C(=O)/C(=N/OC(=O)c2ccccc2)c2ccccc21 | 87* | 0 | 2 | i | 16 | 100
CN(C)C(CNC(=O)c1ccc(-c2ccccc2)cc1)c1ccccc1 (centres undefined) | 40 | 1 | 0 | + | 2 | 124
COc1ccccc1CN1CCCC(CN(CCN(C)C)C(=O)c2ccc(C)cc2)C1 (centres undefined) | 26 | 2 | 0 | i | 11 | 117
O=C(CCC(=O)Nc1ccc(Br)cc1)N/N=C/c1cc([N+](=O)[O-])ccc1O | 11 | -3 | -3 | i | 54* | 107
SMILES | Granule exo inh | HNF4A DNA FP | SENP1 FRET inh | Myeloid diff 2 | Cardio protect | Pemphigus Ab inh
C/C(=N\NC(=O)CCCNc1ccc(C)cc1)c1ccccn1 | 10 | 0 | 4 | i | 58* | 101
Nc1nc(SCC(=O)NC2CCCCC2)n[nH]1 | 76* | -1 | -1 | i | -1 | x
O=C(O)c1ccc(-c2ccc(/C=N/Nc3ccc([N+](=O)[O-])cc3)o2)cc1 | 23 | 129 | -37 | + | 6 | 6.2*
CC(=O)Nc1ccc(NC(=O)CCc2nc3ccccc3c(=O)[nH]2)cc1 | -11 | 0 | 2 | i | 11 | 96
COc1cccc(OCCNC(=O)c2ccc(C)cc2)c1 | -5 | 9 | 2 | + | -2 | 98
O=C1NC(=Nc2ccccc2Cl)S/C1=C\c1cc([N+](=O)[O-])ccc1O | -1 | 76* | 32 | i | -5 | 100
CC1(C)CC(NS(=O)(=O)c2ccc3ccccc3c2)CC(C)(C)N1 | -6 | 4 | 1 | u | 0 | 33*
O=[N+]([O-])c1ccc(N/N=C/C=C/c2ccco2)cc1 | 20 | 89* | -40 | i | -8 | 118
NC(=O)C1=C(c2ccccc2)c2ccccc2C1=O | -5 | -5 | 0 | i | 55* | 95
CC(=O)Nc1cccc(-c2ccnc3c2CC(C(=O)Nc2cccc(N(C)C)c2)O3)c1 (centres undefined) | 3 | -2 | 4 | i | 6 | x
CC1=C(C(=O)N2CCCCCC2)CC(CC(=O)NCCCN(C)C)C(=O)N1Cc1ccccc1 (centres undefined) | -1 | -2 | 2 | i | 5 | x
Clc1ccc(C=NN2CCCCCC2)cc1Cl | 1 | 5 | 0 | i | -10 | 123
Clc1ccc(-c2nc(C3CCCCC3)no2)cc1 | -3 | -3 | 2 | i | -6 | 95
CC(=O)Nc1ccc(CN2CCCCCC2)cc1 | -5 | -1 | 1 | i | 6 | 120
O=C1NC(=O)C([N+](=O)[O-])=C(O)C1=O | 0 | 1 | 2 | i | -5 | 100
O=C1c2cccc3c([N+](=O)[O-])ccc(c23)C(=O)N1c1nccs1 | 85* | -29 | -32 | u | -23 | 101
O=C1c2cccc3c([N+](=O)[O-])ccc(c23)C(=O)N1c1ccccn1 | 29 | -25 | -21 | u | -40 | 90
O=C(COc1cc(Cl)c(Cl)cc1Cl)NCCN1CCOCC1 | -2 | -1 | -1 | + | 3 | x
CCOC(=O)c1ccc(NC(=O)CCOc2ccc(OC)cc2)cc1 | -2 | -1 | -2 | i | -1 | 99
CC(C)c1ccccc1NS(=O)(=O)N(C)C | -3 | 0 | 3 | i | -4 | 49*
CCOC(=O)N1CCN(C(=O)CSc2nc3c(cnn3-c3ccc(Cl)cc3)c(=O)[nH]2)CC1 | 10 | -1 | 1 | i | 12 | 107
CCN1/C(=C/c2ccc3cc(C)ccc3[n+]2CC)Sc2ccc3sccc3c21 | 74* | 249 | 58* | + | -29 | 12
CCOCCn1ccc2c(OCC(=O)Nc3ccccc3OC)cccc2c1=O | -3 | 1 | -1 | i | 44 | 90
